SMILES strings stand for the structures.

Data set [1] in a line: Inhibition of bovine brain tubulin polymerisation preincubated for 15 mins followed by GTP addition and measured for 20 mins by turbidimetry based spectrophotometric method. The arrangement: species or system Bos taurus. A digest of the protocol: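 Bovine brain tubulin at 1.0 mg/mL (10 µM) in 0.8 M monosodium glutamate (pH 6.6) with 4% DMSO and compound. Preincubated 15 min at 30 °C, chilled, then 0.4 mM GTP added. Temperature jumped from 0 to 30 °C; turbidity at 350 nm followed for 20 min. IC50 is the concentration halving extent of assembly.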

Data set [2] can be described thus: Stability of the compound in pH 7.4 potassium phosphate buffer assessed as compound hydrolysis after 24 to 48 hrs. In kind it is physicochemical.
Data set [3] deals with A549. Nature of the data set: Cytotoxicity against human A549 cells incubated for 52 hrs in oxic condition by sulforhodamine B assay. It counts as functional. The note with it: A549, 52 h. A digest of the protocol:
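Normoxic arm: A549 cells at 6000 cells/well, 2 h attachment. Serial dilutions from DMSO stocks, top final concentration 50 µg/mL, in duplicate. Drug exposure 4 h under 95% air/5% CO2, then 48 h aerobic culture. Cytotoxicity read by SRB.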

Data set [4] deals with A549. Nature of the data set: Ratio of GI50 for human A549 cells in oxic condition to GI50 for anoxic condition. It counts as functional. A digest of the protocol: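 A549 cells at 6000 cells/well. Drug exposure 4 h either anaerobic (≤10 ppm O2, preconditioned medium and plates) or under 95% air/5% CO2, then 48 h aerobic. SRB cytotoxicity read in duplicate, top final concentration 50 µg/mL. Ratio taken as oxic over anoxic value.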

For another data set, the target named is Tubulin (Homo sapiens) (UniProt P68371+Q9H4B7+P0DPH7+P68366+Q13509+Q71U36+P04350+Q3ZCM7+P07437+P68363+Q9BQE3+Q6PEY2+Q13885+Q9BVA1+Q9BUF5). Put plainly: Inhibition of [3H]colchicine binding to tubulin (unknown origin) at 5 uM incubated for 10 mins by scintillation counting relative to control. It counts as protein-complex assay. A digest of the protocol: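 Purified tubulin at 1.0 µM with 5.0 µM [3H]colchicine, in 1.0 M monosodium glutamate (pH 6.6), 0.5 mg/mL BSA, 0.1 M glucose-1-phosphate, 1.0 mM MgCl2, 1.0 mM GTP and 5% DMSO. Incubated 10 min at 37 °C, then filter-bound radioactivity counted. Percent inhibition taken against no-inhibitor controls, corrected for filter binding without tubulin.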

For data set [5], the target named is T1, NADPH-cytochrome P450 oxidoreductase (Rattus norvegicus, UniProt P00388).
T1 sequence (P00388 whole entry): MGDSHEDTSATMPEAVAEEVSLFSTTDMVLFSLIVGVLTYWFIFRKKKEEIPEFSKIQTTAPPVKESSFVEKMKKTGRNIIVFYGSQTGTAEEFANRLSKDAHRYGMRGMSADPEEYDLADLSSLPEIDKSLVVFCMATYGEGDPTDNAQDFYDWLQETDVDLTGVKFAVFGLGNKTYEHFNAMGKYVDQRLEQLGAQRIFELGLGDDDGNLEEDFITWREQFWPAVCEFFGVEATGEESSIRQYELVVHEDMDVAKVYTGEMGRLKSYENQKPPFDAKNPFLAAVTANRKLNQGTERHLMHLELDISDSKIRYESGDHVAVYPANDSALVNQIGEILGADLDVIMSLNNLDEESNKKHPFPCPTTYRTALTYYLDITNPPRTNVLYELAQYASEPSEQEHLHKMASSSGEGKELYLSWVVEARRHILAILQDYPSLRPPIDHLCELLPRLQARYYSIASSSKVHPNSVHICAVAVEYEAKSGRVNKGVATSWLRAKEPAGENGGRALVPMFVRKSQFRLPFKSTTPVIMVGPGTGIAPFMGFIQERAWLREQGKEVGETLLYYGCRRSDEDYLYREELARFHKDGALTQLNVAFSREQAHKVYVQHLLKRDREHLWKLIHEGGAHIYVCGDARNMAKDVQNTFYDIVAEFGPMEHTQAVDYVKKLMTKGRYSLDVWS
Put plainly: Substrate activity at rat NADPH-cytochrome P450 oxidoreductase expressed in supersomes assessed as compound cleavage after 90 mins in anaerobic condition by HPLC analysis. The note with it: read-out: Drug degradation. A digest of the protocol:
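Rat POR supersomes (0.006 U) with 0.8 mM NADPH, acting on compound diluted from 10 mM DMSO stock into 200 mM potassium phosphate pH 7.4 with 0.1% Triton X-100 and 400 µM protocatechuic acid. Made anaerobic by N2 evacuation/sparging plus 0.08 U protocatechuate dioxygenase. Incubated at 37 °C, quenched with acetonitrile, quantified by HPLC against standard curves; no-POR controls.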

A short description of data set [6]: Stability of the compound in pH 7.4 potassium phosphate buffer assessed as spontaneous compound hydrolysis measured for 150 mins. In kind it is physicochemical. The following applies: pH 7.4, 2.5 h.
Data set [7] concerns A549. Nature of the data set: Cytotoxicity against human A549 cells incubated for 4 hrs in anoxic condition followed by oxic exposure for 48 hrs by sulforhodamine B assay. It counts as functional. A digest of the protocol:
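Anoxic arm: A549 cells handled in an anaerobic chamber (≤10 ppm O2) with medium and plates preconditioned ≥48 h. 6000 cells/well, 2 h attachment. Serial dilutions from DMSO stocks, top final concentration 50 µg/mL, in duplicate. 4 h anaerobic drug exposure, then 48 h aerobic, then SRB readout.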

The test system of data set [8] is 4T1. Nature of the data set: Induction of vascular damage in mouse 4T1 cells harboring firefly luciferase reporter gene implanted BALB/C mouse assessed as reduction in light emission at 120 mg/kg, ip measured up to 72 hrs by Bioluminescence imaging analysis. It counts as functional. The arrangement: scale not given: the % may be the effect or the level left. A digest of the protocol: (§1)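 Orthotopic 4T1-luc mammary fat pad tumours (10–12 mm) in female BALB/c mice. Single IP dose of 120 mg/kg in saline given right after baseline imaging. Dynamic BLI over about 20 min after subcutaneous D-luciferin (120 mg/kg), repeated with fresh luciferin at 4, 24 and 48 h. Signal compared by area under the light emission curve.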

The test system of data set [9] is 4T1. Nature of the data set: Induction in necrosis in tumor of BALB/C mouse implanted with mouse 4T1 cells harboring firefly luciferase reporter gene at 120 mg/kg, ip measured after 72 to 96 hrs by hematoxylin and eosin staining based assay (reference value: 46%). In kind it is functional.
Data set [10] relates to 4T1. Nature of the data set: Induction of vascular damage in mouse 4T1 cells harboring firefly luciferase reporter gene implanted BALB/C mouse assessed as reduction in light emission at 120 mg/kg, ip measured after 4 hrs by Bioluminescence imaging analysis. It counts as functional. On the set-up: scale not given: the % may be the effect or the level left. A digest of the protocol:
as §1

Consider `COc1ccc(/C=C\c2cc(OC)c(OC)c(OC)c2)c(OC(C)(C)c2ccc([N+](=O)[O-])s2)c1O`, for which the IC50 in data set [1] amounted to 1300 nM. Besides, the results for the Stability result in data set [2] and in [6] were “Unstable” and “Stable”, respectively. In addition, the results for the GI50 in the data set with A549 [3] and with A549 [7] were 6000 nM and 480 nM, respectively. Besides, in the data set with A549 [4], the RatioGI50 is 12.5. The same compound came in with an inhibition at Tubulin (Homo sapiens) of 43%. For the same compound, the metabolised at 1.5 h in data set [5] worked out at 100%.

For `COc1ccc(/C=C\c2cc(OC)c(OC)c(OC)c2)cc1OP(=O)([O-])[O-].[Na+].[Na+]` [FOSBRETABULIN DISODIUM], the Activity in the data set with 4T1 [8] is on record as >90%; with 4T1 [9] it was 70%; in the data set with 4T1 [10], >99%.

For the origin of these results see ChEMBL document CHEMBL4610093, “Bioreductively Activatable Prodrug Conjugates of Combretastatin A-1 and Combretastatin A-4 as Anticancer Agents Targeted toward Tumor-Associated Hypoxia” (J Nat Prod, 2020).
